This is an account of results in ChEMBL document CHEMBL2321786, “Paclitaxel is an inhibitor and its boron dipyrromethene derivative is a fluorescent recognition agent for botulinum neurotoxin subtype A” (J Med Chem, 2013).

In experiment [1] the target is Botulinum neurotoxin type A (Clostridium botulinum) (UniProt P0DPI0). In words: Binding affinity to nonactivated whole Clostridium botulinum biotinylated neurotoxin A in streptavidin-coated magnetic beads at 10 uM after 1 hr by fluorescence intensity assay relative to control.
Botulinum neurotoxin type A (Clostridium botulinum), sequence (P0DPI0 2-448 limits assumed): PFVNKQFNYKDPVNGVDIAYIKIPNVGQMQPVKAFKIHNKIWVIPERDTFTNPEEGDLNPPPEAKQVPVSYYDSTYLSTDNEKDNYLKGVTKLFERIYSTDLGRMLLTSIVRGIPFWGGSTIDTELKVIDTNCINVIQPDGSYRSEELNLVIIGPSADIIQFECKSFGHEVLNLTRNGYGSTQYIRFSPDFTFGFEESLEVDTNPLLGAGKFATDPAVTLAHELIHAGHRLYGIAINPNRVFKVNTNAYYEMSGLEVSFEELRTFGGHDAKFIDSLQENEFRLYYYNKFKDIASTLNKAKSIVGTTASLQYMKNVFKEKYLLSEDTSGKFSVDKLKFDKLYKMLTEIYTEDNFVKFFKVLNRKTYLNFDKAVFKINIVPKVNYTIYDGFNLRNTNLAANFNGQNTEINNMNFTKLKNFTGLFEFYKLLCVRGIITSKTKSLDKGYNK
Experiment [2] shares this target. In words: Inhibition of Clostridium botulinum recombinant neurotoxin A light chain using SNAPtide as substrate at 10 uM after 1 hr by FRET assay relative to control. In short, it runs like this:
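Single-point FRET at 10 μM ligand: 10 nM light chain, 8 μM SNAPtide, pH 8.2, 37 °C, 1 h incubation, triplicate. Cleavage read at ex 490/em 523 nm. Percent inhibition calculated against uninhibited cleavage at the same substrate and enzyme levels.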

Experiment [3] has the same target. In words: Binding affinity to nonactivated whole Clostridium botulinum biotinylated neurotoxin A in streptavidin-coated magnetic beads using [14C] labeled compound at 25 uM relative to control.
The target in experiment [4] is Botulinum neurotoxin type A (Clostridium botulinum, UniProt P0DPI0). Nature of the experiment: Inhibition of Clostridium botulinum recombinant neurotoxin A light chain using SNAPtide as substrate after 1 hr by FRET assay. Put shortly: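 IC50 from a FRET dose-response: 10 nM light chain preincubated 30 min with inhibitor at 37 °C before adding SNAPtide (8 μM final). Fluorescence read at ex 490/em 523 nm and expressed relative to uninhibited cleavage. Triplicate wells with DMSO controls. IC50 from four-parameter nonlinear regression over two independent experiments.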
Botulinum neurotoxin type A, sequence (P0DPI0 2-448 limits assumed): as above

For experiment [5], the target named is Botulinum neurotoxin type A (Clostridium botulinum) (UniProt P0DPI0). Nature of the experiment: Binding affinity to Clostridium botulinum recombinant biotinylated neurotoxin A light chain incubated for 15 mins by scintillation proximity assay. In short, it runs like this:
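Scintillation proximity binding: [3H]paclitaxel at each concentration incubated with 7 nM biotinylated light chain for 15 min at room temperature. Streptavidin-coated polyvinyltoluene SPA beads (2 mg/mL) then added. Run in triplicate, read at 1 h intervals by scintillation counting. Counts corrected for nonspecific binding/nonproximity effects.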

Experiment [6] has the same target. In words: Binding affinity to nonactivated whole Clostridium botulinum biotinylated neurotoxin A in streptavidin-coated magnetic beads using [14C] labeled compound at 50 uM relative to control.
The target is the same in experiment [7]. In words: Binding affinity to nonactivated whole Clostridium botulinum biotinylated neurotoxin A in streptavidin-coated magnetic beads using [14C] labeled compound at 10 uM relative to control.

Active and inactive are the calls of the source. No cut-off for these calls is given here.

Take `CC(=O)O[C@H]1C(=O)[C@]2(C)[C@@H](OC(=O)CCNC(=O)c3ccc(-c4c5cc(F)c(=O)cc-5oc5cc(O)c(F)cc45)c(C(=O)O)c3)C[C@H]3OC[C@@]3(OC(C)=O)[C@H]2[C@H](OC(=O)c2ccccc2)[C@]2(O)C[C@H](OC(=O)[C@H](O)[C@@H](NC(=O)c3ccccc3)c3ccccc3)C(C)=C1C2(C)C`: in experiment [1], the Activity amounted to 4%.
For the compound `Nc1nc(N)c2nc(CNc3ccc(C(=O)N[C@@H](CCC(=O)O)C(=O)O)cc3)cnc2n1`, the inhibition (as a rule, the share of the control response that was lost under treatment) in experiment [2] is 11%.
Regarding `N[C@@H](CCCc1c(CC[C@H](N)C(=O)O)c[n+](CCCC[C@H](N)C(=O)O)cc1CC[C@H](N)C(=O)O)C(=O)[O-]`, in experiment [2], the inhibition stood at 25%.
Turning to `CC(=O)O[C@H]1C(=O)[C@@]2(C)[C@H]([C@H](OC(=O)c3ccccc3)[C@]3(O)C[C@H](OC(=O)[C@H](O)[C@@H](NC(=O)c4ccccc4)c4ccccc4)C(C)=C1C3(C)C)[C@]1(OC(C)=O)CO[C@@H]1C[C@@H]2O` [PACLITAXEL], the Activity in experiment [3] and in experiment [6] was 7% each time. Also, the IC50 – broadly, the midpoint of a concentration-inhibition curve – in experiment [4] was 5.2 µM. The inhibition in experiment [2] was 85%. Besides, the outcome in experiment [5] was Active.
Regarding `CC(=O)O[C@H]1C(=O)[C@@]2(C)[C@H]([C@H](OC(=O)c3ccccc3)[C@]3(O)C[C@H](OC(=O)[C@H](O)[C@@H](NC(=O)CCC4=[N+]5C(C=C4)Cc4ccc(/C=C/c6ccccc6)n4[B-]5(F)F)c4ccccc4)C(C)=C1C3(C)C)[C@]1(OC(C)=O)CO[C@@H]1C[C@@H]2O` (stereo partly drawn), the Activity in experiment [1] was determined as 46%.
In turn, `CC(=O)O[C@H]1C(=O)[C@@]2(C)[C@H]([C@H](OC(=O)c3ccccc3)[C@]3(O)C[C@H](OC(=O)[C@H](O)[C@@H](NC(=O)CCC4=[N+]5C(C=C4)Cc4c(C)cc(C)n4[B-]5(F)F)c4ccccc4)C(C)=C1C3(C)C)[C@]1(OC(C)=O)CO[C@@H]1C[C@@H]2O` (stereo partly drawn) had an Activity in experiment [1] of 22%.
`OCC1(O)OC[C@@H](O)[C@@H](O)[C@@H]1O` (stereo partly drawn): the Activity in experiment [7] was 5%. Besides, the inhibition in experiment [2] is 0%.
As to `CC[C@@]1([C@@H]2O[C@@H]([C@H]3O[C@@](O)(CO)[C@H](C)C[C@@H]3C)C[C@@H]2C)CC[C@H]([C@]2(C)CC[C@]3(C[C@H](O)[C@@H](C)[C@@H]([C@@H](C)[C@@H](OC)[C@H](C)C(=O)O)O3)O2)O1`, the inhibition in experiment [2] was 38%.
